ChEMBL document CHEMBL3272284, “Drugs derived from cannabinoids. 6. Synthesis of cyclic analogues of dimethylheptylpyran” (1976)
Activity calls are given as the source filed them. The rule behind the calls is not given here.

Assays:
Rattus norvegicus [1] = assay: Antihypertensive activity in rat assessed as reduction of blood pressure at 10 mg/kg, po after 3 hrs; type: functional; design: scale not given: the % may be the effect or the level left
Procedure, shortened: (§1)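 Cardiovascular screen in hypertensive rats. Compounds were given orally and blood pressure was measured after dosing, with readings taken at 3 h and over 24 h. Activity is expressed as percent decrease in blood pressure.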

Mus musculus [2] = assay: Central nervous system activity in mouse assessed as fighting at 10 mg/kg, po; type: functional, organism-based; design: dose 10 mg/kg
Mus musculus [3] = assay: […] activity in mouse assessed as protection against audiogenic seizure up to 30 mg/kg, po; type: functional, organism-based; design: dose 30 mg/kg
Rattus norvegicus [4] = assay: Antidepressant activity in rat assessed as motor activity at 5 mg/kg, po; type: functional, organism-based; design: dose 5 mg/kg
Rattus norvegicus [5] = assay: Antihypertensive activity in po dosed rat assessed as reduction of blood pressure; type: functional, organism-based; procedure, shortened: as §1
Rattus norvegicus [6] = assay: Antihypertensive activity in rat assessed as reduction of blood pressure at 0.1 mg/kg, po; type: functional; design: scale not given: the % may be the effect or the level left; procedure, shortened: as §1
Rattus norvegicus [7] = assay: Antihypertensive activity in rat assessed as reduction of blood pressure at 10 mg/kg, po after 24 hrs; type: functional; design: scale not given: the % may be the effect or the level left; procedure, shortened: as §1

Structure (SMILES)	Activity (Rattus norvegicus [1])	Activity (Mus musculus [2])	Activity (Mus musculus [3])	Activity (Rattus norvegicus [4])	Activity (Rattus norvegicus [5])	Activity (Rattus norvegicus [6])	Activity (Rattus norvegicus [7])
CCCCCC1Cc2c(cc(O)c3c2OC(C)(C)C2=C3CC(C)CC2)C1C (stereo not given)	6%	inactive	inactive	inactive	–	–	–
CCCCCC1Cc2c(cc3c(c2O)C2=C(CCC(C)C2)C(C)(C)O3)C1C (stereo not given)	–	inactive	inactive	inactive	inactive	–	–
CCCCCC(C)C(C)c1cc(O)c2c(c1)OC(C)(C)C1=C2CC(C)CC1 (stereo not given)	–	–	–	–	–	8%	38%
